Assay results pooled from the literature.
Each line is one published result; the experiments were not run side by side.
Target: Casein kinase I isoform gamma-3 (CSNK1G3, Homo sapiens, UniProt Q9Y6M4)

O=C(O)[C@H]1[C@H](Cn2nnc3ccccc3c2=O)CC[C@@H]1C(=O)c1ccc(OCCC2CCOCC2)cc1
remaining binding (cell-free assay; competition with immobilised ligand; 1 µM): 100%

O=C(c1ccc(Nc2ncc(Cl)c(-c3cc4ccccc4s3)n2)cc1)N1CCC(N2CCCC2)CC1
remaining binding (binding; competition with immobilised ligand; 1 µM): 100%

Cc1c(C(=O)O)cc(-c2ccc(C3CCNCC3)cc2)c2ccc(-c3ccc(C(F)(F)F)cc3)cc12
remaining binding (cell-free assay; competition with immobilised ligand; 1 µM): 100%

COc1ncc2cc3ccccc3nc2c1C#N
remaining binding (cell-free assay; competition with immobilised ligand; 5 µM): 96%

O=C(NCC1CCOCC1)c1n[nH]cc1NC(=O)c1c(F)cccc1F
remaining binding (binding; competition with immobilised ligand; 1 µM): 78%

O=C(c1ccc(Nc2nccc(-c3cc4ccccc4s3)n2)cc1)N1CCC(N2CCCC2)CC1
remaining binding (binding; competition with immobilised ligand; 1 µM): 100%

COc1cnc(Nc2cccc(S(N)(=O)=O)c2)nc1N1CCN(c2ccccc2)C(=O)C1
remaining binding (binding; competition with immobilised ligand; 1 µM): 87%

FC(F)(F)Oc1cccc(-c2cnc3ccc(-c4ccncc4)nn23)c1
remaining binding (cell-free assay; competition with immobilised ligand; 5 µM): 84%

CN(C)c1ncc(F)c(-c2cnn3ncccc23)n1
remaining binding (binding; 1 µM): 100%

CNC(=O)[C@@H]1CC[C@@H](n2c(-c3ccc4cnccc4c3)nc3ccc(C(=O)NCc4cccc(C(N)=O)c4)cc32)C1
remaining binding (binding; competition with immobilised ligand; 1 µM): 100%

c1cnn2ncc(-c3ccnc(N4CCC45COC5)n3)c2c1
remaining binding (binding; 1 µM): 100%

Cc1nc(N2CC[C@@H](O)C2)ncc1-c1cc(C(F)(F)F)cc2[nH]ncc12
remaining binding (cell-free assay; competition with immobilised ligand; 1 µM): 74%

CN(C)c1nccc(-c2cnc3ncccn23)n1
remaining binding (binding; 1 µM): 70%

CN(C)CC#Cc1ccc(OCCCc2sc(N3CCc4cccc(C(=O)Nc5nc6ccccc6s5)c4C3)nc2C(=O)O)c(F)c1
remaining binding (cell-free assay; competition with immobilised ligand; 1 µM): 100%

N[C@H]1CCN(c2nccc(-c3cnn4ncccc34)n2)C1
remaining binding (binding; 1 µM): 100%

O=C1NC(c2ccccn2)Sc2ccccc21 (centres unmarked)
remaining binding (cell-free assay; competition with immobilised ligand; 1 µM): 100%

C[C@H]1CCN(c2nccc(-c3cnn4ncccc34)n2)C1
remaining binding (binding; 1 µM): 91%

CSc1cccnc1N1CCN(Cc2nc3ccccc3[nH]2)CC1
remaining binding (cell-free assay; competition with immobilised ligand; 1 µM): 86%

Cc1cnn2ncc(-c3ccnc(N(C)C)n3)c2c1
remaining binding (binding; 1 µM): 82%

O=C(NCCCN1CCOCC1)c1ccc(Nc2nccc(-c3cc4ccccc4s3)n2)cc1
remaining binding (binding; competition with immobilised ligand; 1 µM): 88%
